What was measured:
[1] = target: T1, Inhibitor of nuclear factor kappa-B kinase subunit beta (Homo sapiens, UniProt O14920); assay: Inhibition of human recombinant IKK2-mediated transfer of [gamma33P]ATP to biotinylated IkappaBalpha after 30 mins by scintillation counting
T1 sequence (O14920 whole entry): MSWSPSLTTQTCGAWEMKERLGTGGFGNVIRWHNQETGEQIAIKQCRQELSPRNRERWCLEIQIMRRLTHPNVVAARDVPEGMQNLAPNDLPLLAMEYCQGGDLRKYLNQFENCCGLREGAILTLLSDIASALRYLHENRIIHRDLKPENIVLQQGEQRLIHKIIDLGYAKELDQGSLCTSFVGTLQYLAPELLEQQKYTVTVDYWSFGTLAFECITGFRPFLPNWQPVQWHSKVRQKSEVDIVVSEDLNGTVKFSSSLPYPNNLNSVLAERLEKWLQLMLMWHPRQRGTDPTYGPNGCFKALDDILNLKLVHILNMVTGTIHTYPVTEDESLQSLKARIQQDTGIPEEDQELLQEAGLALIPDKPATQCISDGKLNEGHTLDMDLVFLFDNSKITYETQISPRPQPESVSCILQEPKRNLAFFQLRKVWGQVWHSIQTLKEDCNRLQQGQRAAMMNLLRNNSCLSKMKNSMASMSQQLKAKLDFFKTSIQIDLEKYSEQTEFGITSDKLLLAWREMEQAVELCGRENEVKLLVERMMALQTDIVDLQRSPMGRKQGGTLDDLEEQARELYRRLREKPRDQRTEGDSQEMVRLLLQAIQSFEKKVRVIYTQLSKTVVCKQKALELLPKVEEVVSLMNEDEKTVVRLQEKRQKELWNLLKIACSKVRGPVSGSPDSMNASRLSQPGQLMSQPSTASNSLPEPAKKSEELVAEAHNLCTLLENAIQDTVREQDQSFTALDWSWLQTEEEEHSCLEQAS
In short: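 Recombinant human IKK-2 enzyme (46 nM/rxn, 200 ng/rxn). Substrate 5 µM biotinylated IκBα peptide (residues spanning Ser32/Ser36) with 1 µM ATP plus 0.1 µCi [γ-33P]ATP. Buffer 25 mM Hepes pH 7.6 with 1 mM DTT, 2 mM MgCl2, 2 mM MnCl2, 10 mM NaF. Incubated 30 min at 25 °C, stopped with AG1X8 resin in formate buffer pH 3. Supernatant ³³P read by scintillation counting.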

[2] = Antiinflammatory activity in human synovial fibroblasts assessed as inhibition of IL-1-beta-stimulated IL8 production treated 1 hr before IL1-beta challenge measured after 18 hrs by ELISA; assay type: functional
In short: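 Rheumatoid arthritis patient synovial fibroblasts seeded at 1.5 × 10^4 cells/well in DMEM + 15% FBS and left to attach overnight. Medium then changed to DMEM + 1% FBS. Cells pretreated 1 h with increasing compound concentrations (0.2% Me2SO final), then stimulated 18 h with 1 ng/mL IL-1β. Secreted IL-8 measured by ELISA against standard curves (4-parameter logistic). Cytotoxicity checked by Alamar Blue.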

Row | Compound | IC50 [1] [nM] | IC50 [2] [µM]
1 | NC(=O)c1nn(-c2ccc(F)cc2)c2c1CCc1ccc(NC(=O)c3cccnc3N3CCOCC3)cc1-2 | 14200 | 
2 | NC(=O)c1nn(-c2ccc(F)cc2)c2c1CCc1ccc(NC(=O)c3cc(N4CCOCC4)ncc3Cl)cc1-2 | 146 | 2.14
3 | CN1CCCN(c2cc(C(=O)Nc3ccc4c(c3)-c3c(c(C(N)=O)nn3-c3ccc(F)cc3)CC4)c(Cl)cn2)CC1 | 29 | 2.36
4 | CN1CCN(c2ccc(Cl)c(C(=O)Nc3ccc4c(c3)-c3c(c(C(N)=O)nn3-c3ccc5c(c3)OCO5)CC4)n2)CC1 | 297 | 4.42
5 | COCCN1CCN(c2cc(C(=O)Nc3ccc4c(c3)-c3c(c(C(N)=O)nn3-c3ccc(F)cc3)CC4)c(Cl)cn2)CC1 | 59 | 1.02
6 | CN(C)CCNc1cc(C(=O)Nc2ccc3c(c2)-c2c(c(C(N)=O)nn2-c2ccc(F)cc2)CC3)c(Cl)cn1 | 70 | 4.72
7 | NC(=O)c1nn(-c2ccc(F)cc2)c2c1CCc1ccc(NC(=O)c3cc(N4CCCNCC4)ncc3Cl)cc1-2 | 27 | 1.94
8 | C[C@@H]1CN(c2cc(C(=O)Nc3ccc4c(c3)-c3c(c(C(N)=O)nn3-c3ccc(F)cc3)CC4)c(Cl)cn2)C[C@H](C)N1C | 98 | 5.5
9 | NC(=O)c1nn(-c2ccc(F)cc2)c2c1CCc1ccc(NC(=O)c3nc(N4CCOCC4)ccc3Cl)cc1-2 | 1250 | 3.04
10 | CN1CCN(c2cc(C(=O)Nc3ccc4c(c3)-c3c(c(C(N)=O)nn3-c3ccc5c(c3)OCO5)CC4)c(Cl)cn2)CC1 | 33 | 0.63
11 | NC(=O)c1nn(-c2ccc(F)cc2)c2c1CCc1ccc(NC(=O)c3ccnc(N4CCOCC4)c3)cc1-2 | 589 | > 5
12 | C[C@H]1CN(c2cc(C(=O)Nc3ccc4c(c3)-c3c(c(C(N)=O)nn3-c3ccc(F)cc3)CC4)c(Cl)cn2)CCN1 | 51 | 1.32
13 | NC(=O)c1nn(-c2ccc3c(c2)OCO3)c2c1CCc1ccc(NC(=O)c3cccnc3N3CCOCC3)cc1-2 | 5910 | 
14 | CNc1ccc(Cl)c(C(=O)Nc2ccc3c(c2)-c2c(c(C(N)=O)nn2-c2ccc4c(c2)OCO4)CC3)n1 | 477 | 5.74
15 | NC(=O)c1nn(-c2ccc(F)cc2)c2c1CCc1ccc(NC(=O)c3cc(N4CCNCC4)ncc3Cl)cc1-2 | 10 | 2.47
16 | NC(=O)c1nn(-c2ccc(F)cc2)c2c1CCc1ccc(NC(=O)c3cccnc3N)cc1-2 | 2320 | 
17 | C[C@@H]1CN(c2cc(C(=O)Nc3ccc4c(c3)-c3c(c(C(N)=O)nn3-c3ccc(F)cc3)CC4)c(Cl)cn2)C[C@H](C)N1 | 46 | 8.6

Row | Compound | IC50 [1] [nM] | IC50 [2] [µM]
18 | C[C@@H]1CN(c2cc(C(=O)Nc3ccc4c(c3)-c3c(c(C(N)=O)nn3-c3ccc(F)cc3)CC4)c(Cl)cn2)CCN1 | 54 | 3.98
19 | CN1CCN(c2ncccc2C(=O)Nc2ccc3c(c2)-c2c(c(C(N)=O)nn2-c2ccc4c(c2)OCO4)CC3)CC1 | 17300 | 
20 | NC(=O)c1nn(-c2ccc3c(c2)OCO3)c2c1CCc1ccc(NC(=O)c3cccnc3N)cc1-2 | 1340 | 
21 | NC(=O)c1nn(-c2ccc3c(c2)OCO3)c2c1CCc1ccc(NC(=O)c3nc(N4CCOCC4)ccc3Cl)cc1-2 | 612 | > 100
22 | NC(=O)c1nn(-c2ccc3c(c2)OCO3)c2c1CCc1ccc(NC(=O)c3cc(N4CCOCC4)ncc3Cl)cc1-2 | 90 | 0.849
23 | C[C@@H]1CN(c2cc(C(=O)Nc3ccc4c(c3)-c3c(c(C(N)=O)nn3-c3ccc(F)cc3)CC4)c(Cl)cn2)CCN1C | 48 | 2.18
24 | CN(C)CCN(C)c1cc(C(=O)Nc2ccc3c(c2)-c2c(c(C(N)=O)nn2-c2ccc(F)cc2)CC3)c(Cl)cn1 | 19 | 4.18
25 | CNc1ncccc1C(=O)Nc1ccc2c(c1)-c1c(c(C(N)=O)nn1-c1ccc3c(c1)OCO3)CC2 | 210 | 3.37
26 | CN1CCN(c2ccc(Cl)c(C(=O)Nc3ccc4c(c3)-c3c(c(C(N)=O)nn3-c3ccc(F)cc3)CC4)n2)CC1 | 348 | 4.83
27 | C[C@H]1CN(c2cc(C(=O)Nc3ccc4c(c3)-c3c(c(C(N)=O)nn3-c3ccc(F)cc3)CC4)c(Cl)cn2)CCN1C | 45 | 1.31
28 | CNc1ncccc1C(=O)Nc1ccc2c(c1)-c1c(c(C(N)=O)nn1-c1ccc(F)cc1)CC2 | 3210 | 
29 | NC(=O)c1nn(-c2ccc3c(c2)OCO3)c2c1CCc1ccc(NC(=O)c3cc(N4CCNCC4)ncc3Cl)cc1-2 | 40 | 1.86
30 | CN1CCN(c2ncccc2C(=O)Nc2ccc3c(c2)-c2c(c(C(N)=O)nn2-c2ccc(F)cc2)CC3)CC1 | 16200 | 
31 | NC(=O)c1nn(-c2ccc3c(c2)OCO3)c2c1CCc1ccc(NC(=O)c3cccnc3Cl)cc1-2 | 34 | 5
32 | CN1CCN(c2cc(C(=O)Nc3ccc4c(c3)-c3c(c(C(N)=O)nn3-c3ccc(F)cc3)CC4)ccn2)CC1 | 125 | > 5
33 | CC(C)N1CCN(c2cc(C(=O)Nc3ccc4c(c3)-c3c(c(C(N)=O)nn3-c3ccc(F)cc3)CC4)c(Cl)cn2)CC1 | 107 | 1.49
34 | NC(=O)c1nn(-c2ccc(F)cc2)c2c1CCc1ccc(NC(=O)c3cccnc3Cl)cc1-2 | 47 | 12
